In the library only some 2% were active in any assay of this set; here they are far more common.
eIF4H FP inh = inhibitors of RNA binding by human eIF4H. Q15056. eIF4H fluorescence polarization binding assay. inhibition, % at 35 µM. 0.94% of 290,000 active. AID 2012;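 note: calls also rest on retests at 20 µM and on dose response follow-up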
DNA FID counter = displaces DNA intercalator in HCV helicase counter-screen; DNA fluorescent intercalator displacement, fluorescence; inhibition, % at 7.9 µM; 0.17% of 290,000 active; AID 1845; in the data active = inhibition above about 37%;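 note: 0% = vehicle and 100% = reference compound; higher means more ethidium bromide displaced from hairpin DNA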
HCV NS3 hel inh = blocks Hepatitis C virus NS3 helicase unwinding; NS3 helicase DNA unwinding, Cy5 molecular beacon fluorescence; inhibition, % at 10.9 µM; 0.56% of 290,000 active;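 active = inhibition above the mean of all tested compounds plus 3 SD, set per campaign, cut at about 35% in these data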;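 note: 0% = DMSO wells and 100% = thioflavine S control wells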
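Assay system – hepatitis C virus NS3 helicase domain fragment enzyme · Buffer or medium – MOPS pH 6.5, MgCl2, DTT, Tween20, BSA · Reagent – Cy5/quencher beacon DNA duplex and ATP to start · Compound – single 10.9 µM dose · Timing – 1 h at 25 °C · Technique – Cy5 beacon fluorescence read at start and 1 h · Measure – % inhibition of unwinding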
MLLE-PAM2 inh = inhibitors of microRNA-mediated deadenylation, human PABP1 MLLE binding | P11940 | GST-MLLE / FITC-PAM2 fluorescence polarization | inhibition, % at 20 µM | 0.36% of 360,000 active | AID 588489; in the data active = inhibition above about 35%, passing the limit was not always enough;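 note: plate controls were DMSO wells with GST-MLLE for no effect and wells lacking GST-MLLE protein for full effect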
HCV core dimer = HCV core protein dimerization inhibition; TR-FRET GST/Flag-core106 dimerization, 1536-well; inhibition, % at 5 µM; 0.33% of 300,000 active; AID 1899;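 active = inhibition above the mean of all tested compounds plus 3 SD, set per screening campaign, cut at about 45% in these data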
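Test system: GST/Flag-tagged HCV core106 proteins; Medium: KF-containing HEPES buffer, pH 7.45, DTT, CHAPS, BSA; Times: compound-protein-antibody incubation 4 h at 22.5 °C; Detection: TR-FRET 671 and 617 nm emission; Benchmarks: wells lacking GST-core106 and wells with excess unlabelled core106.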
PABP polyA inh = blocks human PABP binding to poly(A) RNA | P11940 | fluorescence polarization | inhibition, % at 35 µM | 1% of 290,000 active;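 note: calls also rest on retests at 20 µM and on dose response follow-up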
* marks the source's active call; other numbers are inactive results; ? = inconclusive; nt = no result given; + = active, no number. Unless noted, the rule behind the calls is not given here.

SMILES	eIF4H FP inh	DNA FID counter	HCV NS3 hel inh	MLLE-PAM2 inh	HCV core dimer	PABP polyA inh
O=C(Nc1cccc(NC(=O)c2cccc([N+](=O)[O-])c2)n1)c1cccc([N+](=O)[O-])c1	-5.1	10.2	-0.1	6.6	1.3	4.1
COc1ccc(NC(=O)c2cccc(Oc3ccccc3)c2)cn1	-4.3	-20.3	-10.3	7.6	-0.1	-1.9
CN(C(=O)COC(=O)c1cn(-c2ccccc2)nc1-c1ccccc1)C1CCS(=O)(=O)C1 (centres undefined)	+	-27.8	-9.8	8.8	1.9	?
O=C(COc1coc(CN2CCN(c3ccccc3)CC2)cc1=O)NC1CCCCC1	nt	nt	nt	9.2	0.8	nt
CCOC(=O)N1CCN(C(=O)COc2ccc3c(c2)C(=O)CC(C)(C)O3)CC1	?	-24.1	-6.2	-4.2	0.8	78.9*
O=C(NC(=S)Nc1ccc(NC(=O)c2ccco2)cc1)c1ccccc1	-6.8	-1.7	0.0	18.9	-0.9	-2.2
Cc1ccccc1CN1CCN(CC(=O)NCc2ccccc2)CC1	5.3	-1.6	3.9	7.8	7.3	8.1
CC(=O)Nc1ccc(C(=S)NCC2(N(C)C)CCCCC2)cc1	+	2.0	7.6	12.6	-7.2	81.4*
Cc1nnc(SCC(=O)NCc2ccco2)[nH]c1=O	57.0*	-0.4	0.9	12.6	-2.4	33.7*
COc1ccc(O)c(/C=N/NC(=S)NCCc2ccccc2)c1	3.3	-16.2	28.7	34.9	-1.6	-6.7
Cc1ccc(C(=O)N2CCN(S(=O)(=O)c3ccccc3[N+](=O)[O-])C2)cc1	-6.0	-1.5	1.9	-3.0	-0.7	1.1
O=C(CN1C(=O)c2ccccc2S1(=O)=O)Nc1ncc(Cl)cc1Cl	nt	nt	nt	48.8*	nt	nt
Cc1ccc(CCNC(=O)c2coc3nc4ccccc4nc23)cc1	73.1	-2.7	-13.3	-27.6	-0.9	51.3*
NC1=Nc2cccc3cccc1c23	92.4	14.1	-5.0	-28.8	-7.1	0.8*
O=C(NC(c1ccc(Cl)cc1)c1cnccn1)C1CCN(CCCc2ccccc2)CC1 (centres undefined)	nt	nt	nt	2.8	nt	nt
COc1cccc(NC(=O)C(c2ccccc2)N2CCCCC2)c1 (centres undefined)	8.5*	11.7	-0.7	-5.4	0.8	95.8*
Nn1c(SCC(=O)Nc2ccc3c(c2)OCO3)nnc1-c1ccccc1	3.3	-2.8	-3.2	-12.9	-1.1	-2.0
CCOC(=O)c1cnc(-n2[nH]c(C)cc2=O)[nH]c1=O	99.8*	-7.5	13.7	-5.4	-15.2	+
O=C1NN(c2ccccc2)C(=O)C1=Cc1ccccc1O	nt	nt	nt	25.4	nt	nt
O=C1CCCC2=C1C(c1cccs1)Nc1ccc3ncccc3c12 (centres undefined)	-7.2	-6.7	4.9	9.5	2.1	17.7
CC(C)NC(=O)Nc1ccc2c(c1)C(=O)N([C@@H](C)CO)C[C@H](C)[C@H](CN(C)S(=O)(=O)c1ccccc1)OCCCC[C@H](C)O2	nt	nt	nt	-6.3	nt	nt
CCOC(=O)c1c(-c2ccc(C)o2)csc1N	52.4*	-10.3	17.0	26.4	2.9	68.1*
Cc1ccc(-n2[nH]c(C)c(C=Nc3ccc4[nH]c(=O)[nH]c4c3)c2=O)cc1C	2.6	-5.0	-10.3	67.0*	-3.6	5.2
Cc1ccc(Nc2nc(N)[nH]c(=O)c2N=O)cc1	?	-4.5	5.6	20.5	-14.6	38.7*
COc1ccccc1NC(=O)c1c(NC(=O)c2ccco2)sc2c1CCC2	-3.0	-3.2	5.1	-9.9	34.9	5.4
SMILES	eIF4H FP inh	DNA FID counter	HCV NS3 hel inh	MLLE-PAM2 inh	HCV core dimer	PABP polyA inh
CCOC(=O)C1=C(C)OC(N)=C(C#N)C1c1ccc(C)o1 (centres undefined)	7.0	-0.1	-3.7	19.4	2.1	15.2
COC(=O)C1=C(NC(=O)c2ccc(C)c(C)c2)CCS1	1.2	-2.6	2.4	39.2*	4.1	-0.1
CCCCN1CCc2[nH]c(=S)[nH]c(=O)c2C1	-5.4	-1.3	4.4	48.7*	-2.9	1.0
Cc1cc(SCC(=O)c2cccc([N+](=O)[O-])c2)nc(=O)[nH]1	38.4	-0.5	19.2	23.9	70.5*	29.0
O=C(NCc1ccco1)C(c1ccco1)N(C(=O)Cn1nnc2ccccc21)c1ccc2c(c1)CCC2 (centres undefined)	nt	-40.5	16.2	-1.3	49.9*	nt
CN1/C(=C/C=C(/C#N)C(N)=O)C(C)(C)c2ccccc21	54.9*	-8.2	-5.7	-121.9	-4.3	42.3
CCOc1cc(N2CCOCC2)c(OCC)cc1NC(=O)c1cc(S(=O)(=O)N2CCOCC2)ccc1Cl	nt	nt	nt	-13.6	nt	nt
CN(CC(=O)Nc1c(Cl)cccc1Cl)C(=O)c1cc(S(=O)(=O)N(C)C)ccc1N1CCCC1	nt	nt	nt	14.2	-7.8	nt
CC(/C=C1\SC(=S)N(NS(=O)(=O)c2ccccc2)C1=O)=C\c1ccccc1	5.3	-18.5	30.6	8.9	7.3	15.4
CCCCCc1c2c(cc(O)c1C(=O)O)OC(=O)c1cc(C(=O)CCCC)c(OC)cc1O2	nt	nt	nt	1.5	nt	nt
Cc1onc(-c2c(F)cccc2Cl)c1C(=O)Nc1cccc(S(=O)(=O)N2CCOCC2)c1	nt	nt	nt	10.2	nt	nt
COCCN(C(=O)/C=C/c1ccccc1)c1nnc(-c2cccnc2)s1	51.5	-3.7	2.4	-13.5	9.0	9.6*
Cc1ccc(NC(=S)N(CCCN(C)C)Cc2cc3cc4c(cc3[nH]c2=O)OCO4)cc1	-6.1	37.5*	-3.0	-87.9	-1.2	2.2
c1ccc2c(c1)CCCN2Cc1nnc2n1CCCCC2	60.6*	-8.2	-3.9	78.1	5.0	76.9*
C/C(=N\Nc1ccccc1)c1cc2ccccc2oc1=O	0.3	-4.0	1.8	5.4	0.9	0.6
Cc1cccc(-n2c(-c3ccncc3)n[nH]c2=S)c1C	-3.4	-6.2	2.0	-10.8	49.1*	?
CSc1nc(SCC(=O)NCc2ccco2)c2c3c(sc2n1)CN(C)CC3	nt	-2.9	6.5	6.1	48.0*	nt
N#C/C(=C\c1ccc(OC(=O)c2ccc(Cl)s2)cc1)c1nc2ccccc2[nH]1	51.4*	0.0	9.8	15.8	5.6	+
CC(Oc1ccc(Cl)cc1Cl)C(=O)Nc1ccc(O)cc1 (centres undefined)	2.6*	-4.9	-1.3	10.4	3.3	58.6
O=C(O)CN(c1ccccc1)C1SC(=O)NC1=O (centres undefined)	-1.1	0.8	-4.2	3.2	-2.2	-5.8
Nc1nc(=S)c2ncn(C3OC(CO)CC3O)c2[nH]1 (centres undefined)	nt	nt	nt	7.9	nt	nt
CCc1nnc(NC(=O)c2ccc(S(=O)(=O)N3CCc4ccccc4C3)cc2)s1	-16.0	16.3	-3.5	-17.7	3.8	3.5
O=C(N/N=C/c1cc(Br)c(Br)o1)c1cccnc1	?	-0.2	5.0	59.0*	4.4	2.7
COc1cc(NCCCCCCN)c2ncccc2c1OC	nt	nt	nt	18.4	nt	nt

Compound activity: PubChem, several laboratories
